# Data taken from article PMC6774347 (European Journal of Organic Chemistry, 2019).
# Columns and labels:
# CEM leukemia cell line = test: Differential nuclear staining; format: cell-based, human; conditions: 48 h; for Concentration inducing significant death in CEM cells: tested 100 µM to 0.5 µM; for CEM cell death (in words): at the prepared / highest soluble concentrations
# Summary of the method: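 Live-cell imaging differential nuclear staining with Hoechst 33342 (all nuclei) and propidium iodide (dead cells). DMSO stocks at highest soluble concentration were serially diluted and added to cells in complete medium (final 1 % v/v DMSO), 100 µM down to 0.5 µM. Read at 48 h in quadruplicate. Controls were untreated, 1 % DMSO and 1.62 mM H2O2. CC50 (50 % membrane-integrity loss versus untreated) was linearly interpolated between the two concentrations nearest 50 %.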
# TK+ VZV = test: Antiviral assay, plaque formation in HEL cells; format: cell-based, varicella-zoster virus (VZV); conditions: Human alphaherpesvirus 3, HEL
# [1] = Compound solubility in DMSO stock and in the biological assays; format: physicochemical; conditions: for Compound crystallization in treated cells: CEM cells in complete media, 1 % v/v DMSO; for Solubility (in words): stock solutions at highest soluble concentration in DMSO
# TK– VZV = test: Antiviral assay, plaque formation in HEL cells; format: cell-based, varicella-zoster virus (VZV); conditions: Human alphaherpesvirus 3, HEL
# CEM cells = test: Annexin V-FITC / propidium iodide apoptosis assay; format: cell-based, human; conditions: 24 h, annexin-FITC and PI staining
# [2] = system: MDA-MB-231 (MB-231) triple-negative breast cancer cell line; test: Differential nuclear staining; format: cell-based; conditions: Homo sapiens, MDA-MB-231, 72 h
# Summary of the method: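 MDA-MB-231 cells were stained with Hoechst 33342 and propidium iodide and imaged live. Serial dilutions from 100 µM (to 0.5 µM) in DMSO were added directly to cell-containing wells (final 1 % v/v DMSO). Read at 72 h in quadruplicate. Controls were untreated, 1 % DMSO and 1.62 mM H2O2. CC50 was linearly interpolated between the two concentrations flanking 50 % death relative to untreated cells.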
compound,measurement,setting,value
"COc1cccc(-c2cn(-c3cc(=O)oc4ccc(Br)cc34)nn2)c1 [Compound 24, 6‐Bromo‐4‐(4‐(3‐methoxyphenyl)‐1H‐1,2,3‐triazol‐1‐yl)‐2H‐chromen‐2‐one]",Concentration inducing significant death in CEM cells,CEM leukemia cell line,approximately 10 µM
"COc1cc(-c2cn(-c3cc(=O)oc4ccc(C)cc34)nn2)cc(OC)c1OC [Compound 14, 6‐Methyl‐4‐(4‐(3,4,5‐trimethoxyphenyl)‐1H‐1,2,3‐triazol‐1‐yl)‐2H‐chromen‐2‐one]",CEM cell death (in words),CEM leukemia cell line,did not induce significant CEM cell death
"COc1ccc(-c2cn(-c3cc(=O)oc4ccc(Br)cc34)nn2)cc1 [Compound 23, 6‐Bromo‐4‐(4‐(4‐methoxyphenyl)‐1H‐1,2,3‐triazol‐1‐yl)‐2H‐chromen‐2‐one]",Concentration inducing significant death in CEM cells,CEM leukemia cell line,approximately 10 µM
"COc1cc(-c2cn(-c3cc(=O)oc4c(Cl)cc(Cl)cc34)nn2)cc(OC)c1OC [Compound 17, 6,8‐Dichloro‐4‐(4‐(3,4,5‐trimethoxyphenyl)‐1H‐1,2,3‐triazol‐1‐yl)‐2H‐chromen‐2‐one]",EC50,TK+ VZV,66.9 µM
same,CEM cell death (in words),CEM leukemia cell line,did not induce significant CEM cell death
"COc1cc(OC)cc(-c2cn(-c3cc(=O)oc4ccc(Br)cc34)nn2)c1 [Compound 22, 6‐Bromo‐4‐(4‐(3,5‐dimethoxyphenyl)‐1H‐1,2,3‐triazol‐1‐yl)‐2H‐chromen‐2‐one]",EC50,TK+ VZV,58.5 µM
same,Concentration inducing significant death in CEM cells,CEM leukemia cell line,approximately 10 µM
"COc1cc(-c2cn(-c3cc(=O)oc4cc(C)ccc34)nn2)cc(OC)c1OC [Compound 18, 7‐Methyl‐4‐(4‐(3,4,5‐trimethoxyphenyl)‐1H‐1,2,3‐triazol‐1‐yl)‐2H‐chromen‐2‐one]",Compound crystallization in treated cells,[1],significant compound crystallization
same,CEM cell death (in words),CEM leukemia cell line,did not induce quantifiable CEM cell death
"COc1cc(-c2cn(-c3ccccc3)nn2)cc(OC)c1OC [Compound 20, 1‐Phenyl‐4‐(3,4,5‐trimethoxyphenyl)‐1H‐1,2,3‐triazole]",EC50,TK– VZV,39.1 µM
same,Mode of cell death (apoptosis vs necrosis),CEM cells,preferentially induces cell death via apoptosis
same,CC50,[2],55.4 µM
same,EC50,TK+ VZV,39.9 µM
same,Solubility (in words),[1],the most readily soluble of the compounds
"COc1cc(-c2cn(-c3cc(=O)oc4ccc(Br)cc34)nn2)cc(OC)c1OC [Compound 16, 6‐Bromo‐4‐(4‐(3,4,5‐trimethoxyphenyl)‐1H‐1,2,3‐triazol‐1‐yl)‐2H‐chromen‐2‐one]",Solubility (in words),[1],relatively soluble
same,CEM cell death (in words),CEM leukemia cell line,did not induce significant CEM cell death
"COc1ccc2c(-n3cc(-c4cc(OC)c(OC)c(OC)c4)nn3)cc(=O)oc2c1 [Compound 19, 7‐Methoxy‐4‐(4‐(3,4,5‐trimethoxyphenyl)‐1H‐1,2,3‐triazol‐1‐yl)‐2H‐chromen‐2‐one]",Compound crystallization in treated cells,[1],significant compound crystallization
same,CEM cell death (in words),CEM leukemia cell line,did not induce quantifiable CEM cell death
"COc1cc(-c2cn(-c3cc(=O)oc4ccccc34)nn2)cc(OC)c1OC [Compound 13, 4‐(4‐(3,4,5‐Trimethoxyphenyl)‐1H‐1,2,3‐triazol‐1‐yl)‐2H‐chromen‐2‐one]",Compound crystallization in treated cells,[1],significant compound crystallization
same,CEM cell death (in words),CEM leukemia cell line,did not induce quantifiable CEM cell death
"COc1cc(-c2cn(-c3cc(=O)oc4ccc(Cl)cc34)nn2)cc(OC)c1OC [Compound 15, 6‐Chloro‐4‐(4‐(3,4,5‐trimethoxyphenyl)‐1H‐1,2,3‐triazol‐1‐yl)‐2H‐chromen‐2‐one]",Solubility (in words),[1],one of the least soluble compounds in the series
same,CEM cell death (in words),CEM leukemia cell line,demonstrated cytotoxicity at its highest soluble concentration
